Assay outcomes deposited in PubChem by several laboratories.
The list is not random: actives were taken first. Their share in the collection is about 27%.
CYP2C9 inhib: blockers of cytochrome P450 2C9 activity – biochemical, luminescence, ADME assay, primary screen; 96,000 tested, 20% active; P11712; CYP2C9 Supersomes, luciferin-H conversion; inhibition, % at 5 µM; AID 777, 2007;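 active means blocking of liver enzyme CYP2C9 beyond about 50% at 5 µM, limit read from the data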
Target sequence (P11712 whole entry, looked up): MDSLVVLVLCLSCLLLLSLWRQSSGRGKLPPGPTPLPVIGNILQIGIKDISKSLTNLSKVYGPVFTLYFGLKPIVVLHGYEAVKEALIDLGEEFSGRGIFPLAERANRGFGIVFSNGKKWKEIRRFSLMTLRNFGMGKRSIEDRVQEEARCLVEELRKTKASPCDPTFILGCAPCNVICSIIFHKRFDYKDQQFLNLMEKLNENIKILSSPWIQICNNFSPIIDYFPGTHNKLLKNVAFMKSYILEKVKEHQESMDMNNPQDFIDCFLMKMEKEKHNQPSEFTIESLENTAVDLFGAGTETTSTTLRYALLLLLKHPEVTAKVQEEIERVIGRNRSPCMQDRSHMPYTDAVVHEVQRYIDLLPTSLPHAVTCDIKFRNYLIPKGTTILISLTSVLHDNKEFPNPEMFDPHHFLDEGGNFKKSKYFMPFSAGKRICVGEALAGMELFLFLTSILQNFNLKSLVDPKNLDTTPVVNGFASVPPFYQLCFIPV
CYP2C19 act: human CYP2C19 activators, primary screen, biochemical, luminescence; Cytochrome P450 2C19 (Homo sapiens), P33261; recombinant CYP2C19, luciferin-H EGE luminescence; hits give high values; 0 = fully inhibited enzyme, 1 = untreated enzyme; activation factor at 5 µM; 96,000 tested, under 10 active;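 active means activation factor of at least 2 at 5 µM in the primary screen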;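 further: 0 = wells with 2.5 mM tranylcypromine and 1 = vehicle-only wells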
HIV Rev-RRE inh: HIV-1 Rev-RRE binding inhibitors, primary screen, biochemical, FRET, protein-RNA interaction. AID 704, 2007. Rev peptide-RRE RNA binding. 97,000 tested, 0.79% active. inhibition, % at 8 µM. P05866;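 active means inhibition above the screen-wide mean plus 3 SD, cut at about 35% in these data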;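 further: 0% = median DMSO wells and 100% = median Neomycin B control wells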
Target sequence (P05866 whole entry, looked up): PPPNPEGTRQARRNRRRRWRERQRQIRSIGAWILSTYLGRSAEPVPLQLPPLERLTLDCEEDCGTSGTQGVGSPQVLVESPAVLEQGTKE
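Assay system: Labelled RRE RNA duplex and labelled Rev peptide | Times: 5 min preincubation and 15 min binding, 25 °C | Detection: FRET, ex 480 nm, em 540 and 671 nm | Evaluation: % inhibition of FRET ratio versus controls | Benchmarks: DMSO wells as 0% and neomycin B wells as 100% inhibition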
CYP2C9 activ: human CYP2C9 activators, primary screen, biochemical, luminescence; recombinant CYP2C9, luciferin-H conversion; hits give high values; factor 1 = untreated enzyme, 0 = blocked; activation factor at 5 µM; 96,000 tested, 1.4% active; AID 1024, 2008;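 active means activation factor of 2 or more for CYP2C9 at a 5 µM dose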;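 further: 0 = sulfaphenazole-blocked wells and 1 = vehicle-only wells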
Cav32 inh: Cav3.2 calcium influx blockers – cell-based, Fluo-4 calcium fluorescence, FDSS, MLSMR library, primary screen. Voltage-dependent T-type calcium channel subunit alpha-1H (Homo sapiens), O95180. Cav3.2-expressing cells; hits give low values. AID 449739, 2010. B-score at 10 µM. 100,000 tested, 4% active;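 active means single-dose well whose peak fluorescence ratio is a statistical outlier from its plate by either plate-standardised score or position-corrected B-score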
CYP2C19 inh: blockers of cytochrome P450 2C19 activity – biochemical, luminescence, ADME assay, primary screen. CYP2C19 Supersomes, luciferin-H EGE luminescence, 30 min. inhibition, % at 5 µM. 96,000 tested, 21% active. AID 778, 2007;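 active means CYP2C19 inhibition above a set limit at 5 µM in the primary screen, cut at about 50% in these data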;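 further: plate controls were negative control wells for no effect and 2.5 mM tranylcypromine positive control for full effect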
The depositor's hits bear a star.

`O=C(c1ccc2c(=O)n(C3CCCC3)c(=S)[nH]c2c1)N1CCc2ccccc21` gave CYP2C9 inhib 11, CYP2C19 act 1, HIV Rev-RRE inh 9, CYP2C9 activ 0.9, Cav32 inh -4.6* and CYP2C19 inh -3.
For O=C(CSc1ncc(C(F)(F)F)cc1Cl)N1CCN(S(=O)(=O)c2ccccc2)CC1 the results were CYP2C9 inhib 0, CYP2C19 act 0.2, HIV Rev-RRE inh 7, CYP2C9 activ 1, Cav32 inh -4.1* and CYP2C19 inh 81*.
Screening COc1cc2cc3c(N)c(C(=O)NCc4ccco4)sc3nc2cc1OC returned CYP2C9 inhib 27, CYP2C19 act 1, HIV Rev-RRE inh 34, CYP2C9 activ 0.7, Cav32 inh -0.28 and CYP2C19 inh 3.
For CS(=O)(=O)N1CCN(c2ccccc2NC(=O)c2ccc(-c3ccc(Cl)cc3Cl)o2)CC1 the results were CYP2C9 inhib 50*, CYP2C19 act 0.8, HIV Rev-RRE inh 10, CYP2C9 activ 0.5, Cav32 inh -0.58 and CYP2C19 inh 25.
For Cc1cccc(NC(=O)c2cc3c(n(-c4ccccc4)c2=O)CCCC3=O)n1 the results were CYP2C9 inhib 50*, CYP2C19 act 0.8, HIV Rev-RRE inh 1, CYP2C9 activ 0.5, Cav32 inh 0.48 and CYP2C19 inh 19.
Screening O=C1C=C(NCc2ccccc2)C2(CCCCC2)O1 returned CYP2C9 inhib 12, CYP2C19 act 0.3, HIV Rev-RRE inh 5, CYP2C9 activ 0.9, Cav32 inh 0.87 and CYP2C19 inh 70*.
`COc1ccc(-c2cc(OC(=O)c3ccc(F)cc3)c3c(C)oc(C)c3c(=O)c2)cc1` gave CYP2C9 inhib 56*, CYP2C19 act 1, HIV Rev-RRE inh 10, CYP2C9 activ 0.4, Cav32 inh -0.67 and CYP2C19 inh 0.
O=C(NCc1ccccc1)c1cc(-c2cccs2)on1 was read as CYP2C9 inhib -29, CYP2C19 act 0.7, HIV Rev-RRE inh 5, CYP2C9 activ 1.3, Cav32 inh -0.44 and CYP2C19 inh 28.
CC(=O)Oc1c(Cl)c(N2CCOCC2)c(OC(C)=O)c2ccccc12 was read as CYP2C9 inhib 26, CYP2C19 act 0.5, CYP2C9 activ 0.7, Cav32 inh -2.2 and CYP2C19 inh 52*.
Screening Cc1c(Cl)cccc1NC(=S)NCCC(c1ccccc1)c1ccccc1 returned Cav32 inh -6.9*.
Screening CCC(=O)N1CCC2(CC1)Oc1ccc(F)cc1C(=O)C21CC(c2ccccc2)=NO1 (configuration not stated) returned Cav32 inh -0.19.
`Cc1ccc(S(=O)(=O)NCC(=O)N(CCc2ccccc2)CC(=O)NCc2ccco2)cc1` gave CYP2C9 inhib 53*, CYP2C19 act 0.3, HIV Rev-RRE inh 2, CYP2C9 activ 0.5, Cav32 inh -3.6 and CYP2C19 inh 72*.
Screening Cc1ccc(C2(C(F)(F)F)NC(=O)N3CCCN=C3S2)cc1 (configuration not stated) returned CYP2C9 inhib 16, CYP2C19 act 0.2, CYP2C9 activ 0.8, Cav32 inh -1.9 and CYP2C19 inh 76*.
`CCOC(=O)Cc1csc(NC(=O)CC)n1` gave CYP2C9 inhib 2, CYP2C19 act 1, HIV Rev-RRE inh 2, CYP2C9 activ 1, Cav32 inh -0.39 and CYP2C19 inh -2.
CNc1oc(-c2ccc(Cl)cc2)nc1C#N was read as CYP2C9 inhib 10, CYP2C19 act 0.7, HIV Rev-RRE inh -1, CYP2C9 activ 0.9, Cav32 inh 0.075 and CYP2C19 inh 32.
COC(=O)c1ccc(C)c(NS(=O)(=O)c2ccc(C)c([N+](=O)[O-])c2)c1 was read as CYP2C9 inhib 80*, CYP2C19 act 0.1, HIV Rev-RRE inh 4, CYP2C9 activ 0.2, Cav32 inh -5.5* and CYP2C19 inh 90*.
For C=CCOC(=O)C1=C(C)NC(SCC(=O)Nc2nccs2)=C(C#N)C1c1cccs1 (configuration not stated) the results were CYP2C9 inhib 16, CYP2C19 act 0.8, HIV Rev-RRE inh 14, CYP2C9 activ 0.8, Cav32 inh -2.9 and CYP2C19 inh 17.
O=S(=O)(CCc1ccccc1)N1CCOCC1 was read as CYP2C9 inhib -3, CYP2C19 act 0.3, CYP2C9 activ 1, Cav32 inh 0.41 and CYP2C19 inh 70*.
For CC(C)(C)n1ncc2c(=O)n(CC(=O)NCc3ccc(F)cc3)cnc21 the results were CYP2C9 inhib -18, CYP2C19 act 1.1, HIV Rev-RRE inh 5, CYP2C9 activ 1.2, Cav32 inh -1.2 and CYP2C19 inh -10.
Screening CCCSC1=C(C#N)C(c2ccc(OC)cc2)C2=C(CC(C)(C)CC2=O)N1 (configuration not stated) returned CYP2C9 inhib 16, CYP2C19 act 0.9, CYP2C9 activ 0.8, Cav32 inh 0.33 and CYP2C19 inh 13.
For C=CCOC(=O)C(C#N)c1nc2ccccc2nc1N1CCN(c2ccccc2OC)CC1 (configuration not stated) the results were CYP2C9 inhib 72*, CYP2C19 act 0.7, CYP2C9 activ 0.3, Cav32 inh -9.2* and CYP2C19 inh 31.
O=C(c1ccc2c(c1)OCCO2)C1CCN(S(=O)(=O)c2ccc(F)cc2)CC1 was read as CYP2C9 inhib -8, CYP2C19 act 1, HIV Rev-RRE inh 8, CYP2C9 activ 1.1, Cav32 inh -1.2 and CYP2C19 inh -4.
CC(OC(=O)c1nsc(Cl)c1Cl)C(=O)NCc1ccco1 (configuration not stated) was read as CYP2C9 inhib 56*, CYP2C19 act 0.3, HIV Rev-RRE inh 1, CYP2C9 activ 0.4, Cav32 inh 0.64 and CYP2C19 inh 67*.
O=C(NCc1ccncc1)c1c(F)c(F)c(F)c(F)c1F was read as CYP2C9 inhib 67*, CYP2C19 act 0.8, HIV Rev-RRE inh 1, CYP2C9 activ 0.3, Cav32 inh 2.9 and CYP2C19 inh 24.
Nn1c(SCC(=O)Nc2ccccc2)nnc1-c1cccnc1 was read as CYP2C9 inhib 8, CYP2C19 act 0.9, HIV Rev-RRE inh 8, CYP2C9 activ 0.9, Cav32 inh 0.34 and CYP2C19 inh 11.
`CCOC(=O)c1cnn(-c2nc(-c3ccccc3F)cs2)c1C(F)(F)F` gave CYP2C9 inhib 29, CYP2C19 act 0.8, HIV Rev-RRE inh 16, CYP2C9 activ 0.7, Cav32 inh -0.8 and CYP2C19 inh 16.
